What all share (assay type): functional
The subject of assay [1] is Human alphaherpesvirus 1. In words: Compound was evaluated for antiviral activity against HSV-1 reported as ED50 value. To be noted: read-out: ED50 (the source's name). An outline of the steps: (§1)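 CPE inhibition assay in pregrown Vero cell monolayers infected with HSV-1 (strain 377) or HSV-2 (strain HF). Virus-induced cytopathogenic effect was scored quantitatively. Virus rating weighs the degree of CPE inhibition against cytotoxicity to the host cells, following a modified Ehrlich et al. method.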

Assay [2] has as its system Human alphaherpesvirus 1. In words: Compound was evaluated for antiviral activity against HSV-1 reported as virus rating. An outline of the steps: as §1
For assay [3], the system named is Human alphaherpesvirus 2. The assay can be described thus: Compound was evaluated for antiviral activity against HSV-2 reported as virus rating. An outline of the steps:
as §1

For assay [4], the system named is Human alphaherpesvirus 2. The assay can be described thus: Compound was evaluated for antiviral activity against HSV-2 reported as ED50 value. To be noted: read-out: ED50 (the source's name). An outline of the steps:
as §1

The subject of the next assay is P388. The assay can be described thus: Compound was evaluated for growth inhibition of P-388 lymphoid leukemia cells. To be noted: Mus musculus, read-out: ED50 (the source's name). Summed up:
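P-388 mouse lymphoid leukemia cells were seeded at 4×10^5 per tube in Fischer's medium with 10% horse serum. Twofold compound dilutions were run in duplicate tubes, stoppered, and held at a 30° angle at 37 °C for 72 h without agitation, rotated twice daily. Cells were counted by hemocytometer. Percent inhibition was taken against controls, with counts corrected for the inoculum.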

In brackets after ≈: the same amount, converted by molar mass.

Consider `Nc1nc(O)c2ncn(C/C=C/CO)c2n1`, for which the EC50 turned out to be 172 µg/mL (≈ 778 µM) with Human alphaherpesvirus 1 [1] and 219 µg/mL (≈ 990 µM) with Human alphaherpesvirus 2 [4]. Further, the VR with Human alphaherpesvirus 1 [2] was 1.5; in the assay with Human alphaherpesvirus 2 [3], 0.9.
`Nc1ncnc2c1ncn2C/C=C/CCl`: the EC50 in the assay with P388 turned out to be 5 µg/mL (≈ 22.4 µM).
For `Nc1nc2c(ncn2COCCO)c(=O)[nH]1` [ACYCLOVIR], the EC50 in the assay with Human alphaherpesvirus 1 [1] turned out to be 12.3 µg/mL (≈ 54.6 µM); in the assay with Human alphaherpesvirus 2 [4], 4.8 µg/mL (≈ 21.3 µM). Also, the figures for the VR with Human alphaherpesvirus 1 [2] and with Human alphaherpesvirus 2 [3] were 6.3 and 4.8, respectively.
Regarding `Nc1ncnc2c1ncn2[C@@H]1O[C@H](CO)[C@@H](O)[C@@H]1O` [VIDARABINE], the VR in the assay on Human alphaherpesvirus 1 [2] is 2; in the assay with Human alphaherpesvirus 2 [3], 1.4.

These data come from ChEMBL document CHEMBL1123936, “Synthesis and biological evaluation of acyclic neplanocin analogues” (1987).
